Calls of active or inactive are those of the source. The rule behind the calls is not given here.
How the values were obtained:
[1] = system: HepG2; test: Induction of apoptosis in human HepG2 cells assessed as increase in cleaved-caspase 3 protein expression at 1 to 4 uM after 24 hrs by Western blot analysis; type: functional, cell-based; conditions: dose 1-4 µM
Method in brief: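 HepG2 cells lysed in RIPA on ice for 20 min; protein measured by BCA. Lysates run on 10% SDS-PAGE and transferred to PVDF. Membranes blocked in 5% nonfat milk/TBST for 2 h, incubated with primary antibodies overnight at 4 °C, then HRP secondary antibody; bands detected by ECL.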

[2] = system: HepG2; test: Antitumour activity against human HepG2 cells xenografted in AB zebrafish assessed as inhibition of cell growth at 0.8 to 2.4 uM after 48 hrs by cell tracker CM-Dil based laser confocal microscopic method; type: functional; conditions: dose 0.8-2.4 µM
Method in brief: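 Wild-type AB zebrafish embryos raised at 28 °C in embryo medium (5.0 mM NaCl, 0.17 mM KCl, 0.4 mM CaCl2, 0.16 mM MgSO4). HepG2 cells labelled with CM-DiI, microinjected into 2-day-old larvae. At 4 h post-injection, larvae with the same injection spot were grouped (about 15–20 per group, three wells each). Exposed to 0.8, 1.6 or 2.4 μM in the water for 48 h; doxorubicin 1.0 μM as reference. Tumour fluorescence intensity measured by confocal microscopy.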

[3] = system: HepG2; test: Induction of apoptosis in human HepG2 cells assessed as viable cells at 4 uM after 24 hrs by annexin V/propidium iodide staining based flow cytometric analysis (reference value: 95.3%); type: functional; conditions: read-out: Activity
[4] = system: HepG2; test: Induction of apoptosis in human HepG2 cells assessed as viable cells at 4 uM after 24 hrs in presence of z-VAD-fmk by annexin V/propidium iodide staining based flow cytometric analysis (reference value: 92.8%); type: functional; conditions: read-out: Activity
[5] = system: HepG2; test: Antiproliferative activity against human HepG2 cells assessed as reduction in cell viability after 48 hrs by MTT assay; type: functional, cell-based; conditions: HepG2, 48 h
Method in brief: (§1)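 Cell lines grown at 37 °C in 5% CO2: A2780, A549, HL7702 and PC3 in RPMI 1640; HT29 in McCoy's 5A; HepG2 and PANC-1 in DMEM; all media with 10% FBS and penicillin/streptomycin. Cells seeded and left overnight, then exposed to compound for 48 h. MTT (5 mg/mL solution) added for 4 h at 37 °C, formazan dissolved in DMSO, absorbance read at 570 nm. IC50 taken from viability; run in triplicate.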

[6] = system: HepG2; test: Induction of ROS generation in human HepG2 cells after 24 hrs by DCFH-DA staining based flow cytometric analysis; type: functional, cell-based
Method in brief: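 HepG2 cells treated for the stated time, then loaded with 10 μM DCFH-DA in FBS-free medium for 30 min in the dark. Washed twice with PBS, trypsinized, pelleted at 1200 rpm for 5 min, resuspended in PBS and read by flow cytometry. Kit Rosup reagent served as positive agent.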

[7] = system: HepG2; test: Induction of morphological changes in human HepG2 cells assessed as accumulation of cytoplasmic vacuoles at 4 uM after 24 hrs by optical microscopic method; type: functional, cell-based
Method in brief: (§2)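 Cells grown at 37 °C, 5% CO2 in media with 10% FBS and penicillin/streptomycin, then treated with compound. Cytoplasmic vacuoles judged by optical microscopy. Time course at 4 μM, or 10 h exposure across increasing concentrations.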

[8] = system: PANC-1; test: Induction of morphological changes in human PANC-1 cells assessed as accumulation of cytoplasmic vacuoles at 4 uM after 24 hrs by optical microscopic method; type: functional, cell-based; method in brief: as §2
[9] = system: HepG2; test: Induction of cell death in human HepG2 cells at 3 uM after 24 hrs in presence of 3-MA by MTT assay; type: functional, cell-based
Method in brief: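 HepG2 cells given 3 μM for 24 h together with CQ (10 μM) or 3-MA (1 mM). Viability measured by MTT with absorbance read at 570 nm.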

[10] = Drug uptake in human HepG2 cells mitochondria at 5 uM after 12 hrs by HPLC analysis; type: ADME; conditions: hepg2, 12 h
Method in brief: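 HepG2 cells given 5 μM for 12 h, then homogenized in mitochondrial extraction reagent. Spun at 600 g, 4 °C, 10 min; supernatant spun again at 11000 g, 4 °C, 10 min, and the pellet taken as mitochondria. Drug content by HPLC on a C18 column with methanol–0.1% acetic acid (80:20), detection at 265 nm. Run thrice.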

[11] = system: PC-3; test: Induction of morphological changes in human PC3 cells assessed as accumulation of cytoplasmic vacuoles at 4 uM after 24 hrs by optical microscopic method; type: functional, cell-based; method in brief: as §2
[12] = system: HepG2; test: Induction of cell death in human HepG2 cells assessed as reduction in cell viability after 24 hrs in presence of z-VAD-fmk by MTT assay; type: functional, cell-based
Method in brief: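 HepG2 cells pretreated with 20 μM z-VAD-fmk for 2 h, then exposed to a range of doses. Viability measured by MTT: 4 h at 37 °C, formazan in DMSO, absorbance at 570 nm.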

[13] = system: HepG2; test: Induction of apoptosis in human HepG2 cells assessed as accumulation of AIF in cytoplasm at 4 uM after 24 hrs by immunofluorescence assay; type: functional, cell-based
Method in brief: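 HepG2 cells in glass-bottom dishes given 4 μM for 24 h. Fixed in methanol:acetone (1:1) for 10 min, blocked with 5% BSA for 1 h at room temperature. Anti-AIF antibody applied overnight at 4 °C, then Alexa Fluor 594 secondary; nuclei stained with DAPI. Imaged by confocal microscopy.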

[14] = system: HepG2; test: Induction of mitochondrial dysfunction in human HepG2 cells assessed as decrease in mitochondrial membrane […] at 1 to 4 uM after 24 hrs by JC-1 staining based flow cytometric analysis; type: functional, cell-based; conditions: dose 1-4 µM
Method in brief: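 HepG2 cells in 6-well plates treated for 24 h at 37 °C, then trypsinized. Stained with JC-1 at a final 2.5 μg/mL for 30 min, washed three times, resuspended in PBS and read by flow cytometry.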

[15] = Drug localization n human HepG2 cells mitochondria by MitoTracker staining based confocal microscopic analysis; type: ADME
Method in brief: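 HepG2 cells in glass-bottom dishes were exposed to compound, then stained with 150 nM MitoTracker Red CMXRos for 20 min. Compound's own blue fluorescence imaged against the red mitochondrial signal by confocal microscopy.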

[16] = system: A549; test: Induction of morphological changes in human A549 cells assessed as accumulation of cytoplasmic vacuoles at 4 uM after 24 hrs by optical microscopic method; type: functional, cell-based
[17] = system: HepG2; test: Induction of cell death in human HepG2 cells at 3 uM after 12 hrs by MTT assay; type: functional, cell-based
[18] = system: HepG2; test: Induction of apoptosis in human HepG2 cells assessed as necrotic cells at 2 uM after 24 hrs by annexin V/propidium iodide staining based flow cytometric analysis (reference value: 0.11%); type: functional
[19] = system: PC-3; test: Antiproliferative activity against human PC-3 cells assessed as reduction in cell viability after 48 hrs by MTT assay; type: functional, cell-based; conditions: PC-3, 48 h; method in brief: as §1
[20] = system: HepG2; test: Induction of morphological changes in human HepG2 cells assessed as accumulation of vacuoles at 3 uM after 24 hrs in presence of 3-MA by microscopic method; type: functional, cell-based
Method in brief: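 HepG2 cells given 3 μM compound for 24 h with chloroquine (10 μM) or 3-methyladenine (1 mM). Vacuolization and viability examined, viability by MTT.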

C=CCc1ccc(O)c(-c2ccc(OCCCCCc3c4[n+](cc5c(OC)c(OC)ccc35)CCc3cc5c(cc3-4)OCO5)c(CC=C)c2)c1.[I-]
Activity [1]: Active | growth inhibition (GI) [2]: Active | viability at 4 µM [3]: 73.3% | viability at 4 µM [4]: 73% | IC50 [5]: 1.63 µM | Activity [6]: Dose-dependent effect | Activity [7]: Active | Activity [8]: Active | Activity [9]: Active | Drug uptake [10]: 66.3 µM | Activity [11]: Active | Activity [12]: Active | Activity [13]: Active | Activity [14]: Active | Drug uptake [15]: Active | Activity [16]: Active | Activity [17]: Active | Activity [18]: 0.13% | IC50 [19]: 2.25 µM | Activity [20]: Active

— ChEMBL document CHEMBL4673249, “Anticancer Effects of Honokiol via Mitochondrial Dysfunction Are Strongly Enhanced by the Mitochondria-Targeting Carrier Berberine” (J Med Chem, 2020)
